From ChEMBL document CHEMBL1142963, “Novel sigma receptor ligands: synthesis and biological profile” (J Med Chem, 2007)
Activity calls are given as the source filed them. No cut-off for these calls is given here.

Tests used:
[1] = target: Sigma non-opioid intracellular receptor 1 (Cavia porcellus, UniProt Q60492); test: Displacement of [3H](+)-pentazocine from guinea pig brain sigma 1 receptor
[2] = Displacement of [3H]DTG rom guinea pig brain sigma 2 receptor; set-up: species or system Cavia porcellus
[3] = species on record: Rattus norvegicus; test: Increase in TG-2 expression in albino Wistar rat primary 14 DIV astroglial cell at 25 uM after 24 hrs by CLSM analysis; assay type: functional
Procedure, shortened: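 Astrocytes at 14 DIV were treated with 25 µM for 24 h and fixed in 4% paraformaldehyde for 20 min. They were blocked with 1% normal serum for 1 h, then incubated overnight with anti-TG-2 monoclonal (1:500), followed by FITC and TRITC anti-IgG (1:64, 2 h each). Confocal imaging at fixed settings measured cytosolic and nuclear fluorescence intensity versus control after nonspecific subtraction.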

[4] = species on record: Rattus norvegicus; test: Activity at sigma 2 receptor in rat astroglial cells; assay type: cell-based
[5] = species on record: Rattus norvegicus; test: Increase in TG-2 expression in albino Wistar rat primary astroglial cells at 25 uM after 24 hrs; assay type: functional
Procedure, shortened: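 Primary Wistar rat astrocytes at 14 DIV were exposed to ligand 25 µM for 24 h. Densitometric percentage of TG-2 versus untreated control; HUVEC extract as positive control. Mean ± SD of four experiments.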

[6] = species on record: Rattus norvegicus; test: Increase of caspase 3 cleavage in albino Wistar rat primary astroglial cells at 25 uM after 24 hrs relative to control; assay type: functional
Procedure, shortened: (§1)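 Primary astrocytes from 1–2-day-old Wistar rat brains were grown 14 DIV, then exposed to ligand 25 µM for 24 h. Cells were lysed and sonicated, and 30 µg protein was run on 10% SDS-PAGE. Mean ± SD of four experiments; t test.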

[7] = Increase in apoptosis in albino Wistar rat primary 14 DIV astroglial cells at 25 uM after 24 hrs by TUNEL assay relative to control; assay type: functional
Procedure, shortened: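 Astrocytes at 14 DIV were treated 24 h at 25 µM. TUNEL labelling with fluorescein-dUTP at free 3′-OH DNA ends; apoptotic cells appear green (FITC), nonapoptotic cells red (PI). Apoptotic cells were counted against all cells in 10 random fields per dish and expressed as a percentage.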

[8] = species on record: Rattus norvegicus; test: Decrease of caspase 3 cleavage in albino Wistar rat primary astroglial cells at 25 uM after 24 hrs relative to control; assay type: functional; procedure, shortened: as §1

Sequence of Sigma non-opioid intracellular receptor 1 (Q60492 whole entry): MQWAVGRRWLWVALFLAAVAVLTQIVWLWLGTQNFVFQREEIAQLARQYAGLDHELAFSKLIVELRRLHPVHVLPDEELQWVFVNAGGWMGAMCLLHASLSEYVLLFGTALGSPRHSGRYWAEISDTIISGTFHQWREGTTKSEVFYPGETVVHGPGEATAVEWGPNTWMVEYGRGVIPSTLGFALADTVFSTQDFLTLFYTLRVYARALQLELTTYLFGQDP

Row | Structure (SMILES) | Ki [1] [nM] | Ki [2] [nM] | further results
1 | COC(=O)C1(c2ccc([N+](=O)[O-])cc2)CC1CN1CCC(O)(c2ccccc2)CC1 (stereo not given) | 1.9 | 18 | –
2 | COC(=O)C1(c2ccc(OC)cc2)CC1CN1CCC(O)(c2ccccc2)CC1 (stereo not given) | 3.1 | 53 | –
3 | O=C(CCCN1CCC(O)(c2ccc(Cl)cc2)CC1)c1ccc(F)cc1 | – | – | Activity [3]: Active; Activity ([4]; filed as agonist): Agonist
4 | COC(=O)C1(c2ccc(C)cc2)CC1CN1CCN(c2ccccn2)CC1 (stereo not given) | 497 | 2170 | –
5 | CC[C@H]1C[C@@H]2C[C@H]3c4[nH]c5ccc(OC)cc5c4CCN(C2)[C@@H]13 [IBOGAINE] | 250 | – | –
6 | COC(=O)C1(c2ccc(Cl)cc2)CC1CN1CCN(c2ncccn2)CC1 (stereo not given) | 350 | 2710 | –
7 | Cc1ccccc1NC(=N)Nc1ccccc1C [DITOLYLGUANIDINE] | – | 49 | –
8 | COC(=O)C1(c2ccc(OC)cc2)CC1CN1CCN(c2ccccn2)CC1 (stereo not given) | 1260 | > 10000 | –
9 | COC(=O)C1(c2ccc(Cl)cc2)CC1CN1CCN(c2ccccn2)CC1 (stereo not given) | 707 | 2400 | –
10 | COC(=O)C1(c2ccc(C)cc2)CC1CN1CCC(Cc2ccccc2)CC1 (stereo not given) | 0.97 | 8.9 | –
11 | COC(=O)C1(c2ccc(N)cc2)CC1CN1CCN(c2ncccn2)CC1 (stereo not given) | > 10000 | 3590 | –
12 | COC(=O)C1(c2ccc([N+](=O)[O-])cc2)CC1CN1CCN(c2ncccn2)CC1 (stereo not given) | 619 | > 10000 | –
13 | COC(=O)C1(c2ccc(OC)cc2)CC1CN1CCC(Cc2ccccc2)CC1 (stereo not given) | 1 | 14 | –
14 | COC(=O)C1(c2ccc(N)cc2)CC1CN1CCN(c2ccccn2)CC1 (stereo not given) | > 10000 | > 10000 | –
15 | COC(=O)C1(c2ccc(Cl)cc2)CC1CN1CCC(Cc2ccccc2)CC1 (stereo not given) | 0.82 | 11.9 | –
16 | COC(=O)C1(c2ccccc2)CC1CN1CCN(c2ncccn2)CC1 (stereo not given) | 3090 | > 10000 | –
17 | CC[C@H]1C[C@H]2C[C@H]3c4[nH]c5ccc(OC)cc5c4CCN(C2)[C@@H]13 [IBOGAINE] | – | 9310 | Activity [5]: Active; Activity [3]: Active; Activity [6]: Active; Ratio [7]: 95%; Activity ([4]; filed as agonist): Agonist
18 | COC(=O)C1(c2ccc([N+](=O)[O-])cc2)CC1CN1CCN(c2ccccn2)CC1 (stereo not given) | 769 | > 10000 | –
19 | COC(=O)C1(c2ccccc2)CC1CN1CCC(O)(c2ccccc2)CC1 (stereo not given) | 3.1 | 34 | –
20 | CN(C)CCN(C)CCc1ccc(Cl)c(Cl)c1 | – | – | Activity [5]: inactive; Activity [3]: Active; Activity [8]: Active; Ratio [7]: 7%; Activity ([4]; filed as agonist): Agonist
21 | COC(=O)C1(c2ccc(OC)cc2)CC1CN1CCN(c2ncccn2)CC1 (stereo not given) | 2030 | > 10000 | –
22 | COC(=O)C1(c2ccccc2)CC1CN1CCC(Cc2ccccc2)CC1 (stereo not given) | 2.2 | 13.2 | –
23 | CC(C)=CCN1CC[C@]2(C)c3cc(O)ccc3C[C@H]1[C@H]2C [(+)-PENTAZOCINE] | – | 1540 | Activity [8]: Active; Activity [4]: inactive
24 | COC(=O)C1(c2ccc([N+](=O)[O-])cc2)CC1CN1CCC(Cc2ccccc2)CC1 (stereo not given) | 0.68 | 9 | –
25 | COC(=O)C1(c2ccc(Cl)cc2)CC1CN1CCC(O)(c2ccccc2)CC1 (stereo not given) | 1.7 | 19 | –
26 | COC(=O)C1(c2ccc(C)cc2)CC1CN1CCN(c2ncccn2)CC1 (stereo not given) | 353 | 3360 | –
27 | COC(=O)C1(c2ccccc2)CC1CN1CCN(c2ccccn2)CC1 (stereo not given) | 1330 | 6290 | –
